Changes are numbered by the printed parent chain. “Also recorded” adds a separate entry of the source. Like-named read-outs stand apart in the source and are kept apart here.
Key:
rat M1 [1] = target: T1, rat M1 (Rattus norvegicus, UniProt P08482); assay: Calcium mobilization assay, rat M1 cell line; assay type: cell-based
T1 sequence (P08482 1-460): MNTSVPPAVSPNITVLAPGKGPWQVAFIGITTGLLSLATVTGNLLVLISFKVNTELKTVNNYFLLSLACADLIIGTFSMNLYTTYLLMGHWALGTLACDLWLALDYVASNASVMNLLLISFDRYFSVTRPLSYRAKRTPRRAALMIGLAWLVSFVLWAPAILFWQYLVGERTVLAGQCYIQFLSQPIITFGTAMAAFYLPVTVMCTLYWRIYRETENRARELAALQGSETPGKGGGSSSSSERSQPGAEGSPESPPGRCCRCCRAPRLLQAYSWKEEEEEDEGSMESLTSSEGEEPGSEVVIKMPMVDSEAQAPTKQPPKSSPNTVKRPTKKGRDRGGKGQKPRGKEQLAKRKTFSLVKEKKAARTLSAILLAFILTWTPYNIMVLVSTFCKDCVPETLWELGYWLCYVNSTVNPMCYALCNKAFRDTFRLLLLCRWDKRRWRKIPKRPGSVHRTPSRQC
Outline: (§1)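 Muscarinic receptor-expressing CHO cells were plated at 20,000 cells/well in medium without G418 the day before. They were loaded with 1.15 μM Fluo-4 AM for 45 min at 37 °C in HBSS with 20 mM HEPES and 2.5 mM probenecid. Test compound (10-point 1:3 series, top final 30 μM) was added for 2.5 min, then EC20 ACh for 1 min. Calcium flux was fitted with a four-parameter logistic curve.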

mouse M1 = target: T2, mouse M1 (Mus musculus, UniProt P12657); assay: Calcium mobilization assay, mouse M1 cell line with low expression; assay type: cell-based
T2 sequence (P12657 1-460): T1 sequence (P08482 1-460) with S309P

dog M1 = target: T3, dog M1 (Canis lupus familiaris, UniProt A0A8I3RVA9); assay: Calcium mobilization assay, low expression M1 dog line; assay type: cell-based
T3 sequence (A0A8I3RVA9 1-460): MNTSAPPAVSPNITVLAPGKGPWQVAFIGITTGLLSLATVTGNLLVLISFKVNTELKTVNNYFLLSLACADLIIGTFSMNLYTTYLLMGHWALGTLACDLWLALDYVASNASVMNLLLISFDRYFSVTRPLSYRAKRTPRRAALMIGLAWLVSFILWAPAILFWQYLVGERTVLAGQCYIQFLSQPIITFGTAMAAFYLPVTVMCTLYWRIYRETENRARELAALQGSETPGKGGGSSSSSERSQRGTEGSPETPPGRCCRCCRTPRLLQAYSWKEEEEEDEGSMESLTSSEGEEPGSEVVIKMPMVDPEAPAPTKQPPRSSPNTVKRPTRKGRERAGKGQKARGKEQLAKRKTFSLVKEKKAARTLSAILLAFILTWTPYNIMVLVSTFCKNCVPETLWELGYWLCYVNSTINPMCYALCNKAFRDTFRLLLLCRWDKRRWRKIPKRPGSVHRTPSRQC

human M2–M5 = assay: Calcium mobilization selectivity, human M2–M5; assay type: cell-based; conditions: Figure 4A
Outline: as §1

rat M2-M5 = assay: Calcium mobilization selectivity, rat M2-M5; assay type: cell-based; conditions: Figure 4B
Outline: as §1

rat M1 [2] = target: T1, rat M1; assay: [3H]-NMS competition radioligand binding; conditions: up to 30 μM, rat M1-CHO membranes
Outline: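 Rat M1-CHO membranes (10 μg) were incubated with test compound (11-point 1:3 series, top final 30 μM) and 0.088 nM [3H]-NMS (Kd). Binding buffer was 20 mM HEPES, 10 mM MgCl2 and 100 mM NaCl, pH 7.4, for 1 h at room temperature with shaking. Nonspecific binding was defined with 10 μM atropine. Samples were filtered, washed three times with ice-cold Tris buffer and counted by scintillation.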

[3] = Plasma protein binding by equilibrium dialysis, human; assay type: in vitro ADME; conditions: pH 7.4
Outline: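 Plasma spiked with test article was dialysed against 25 mM phosphate buffer, pH 7.4, by equilibrium dialysis for 4 h at 37 °C with shaking. Aliquots from each chamber were matrix-matched, extracted with ice-cold acetonitrile, centrifuged and quantified by LC/MS/MS.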

cytochrome P450 3A4 = cytochrome P450 3A4 (Homo sapiens, UniProt P08684); assay: CYP450 inhibition in human liver microsomes, 3A4; assay type: in vitro ADME
cytochrome P450 3A4, sequence (P08684 whole entry): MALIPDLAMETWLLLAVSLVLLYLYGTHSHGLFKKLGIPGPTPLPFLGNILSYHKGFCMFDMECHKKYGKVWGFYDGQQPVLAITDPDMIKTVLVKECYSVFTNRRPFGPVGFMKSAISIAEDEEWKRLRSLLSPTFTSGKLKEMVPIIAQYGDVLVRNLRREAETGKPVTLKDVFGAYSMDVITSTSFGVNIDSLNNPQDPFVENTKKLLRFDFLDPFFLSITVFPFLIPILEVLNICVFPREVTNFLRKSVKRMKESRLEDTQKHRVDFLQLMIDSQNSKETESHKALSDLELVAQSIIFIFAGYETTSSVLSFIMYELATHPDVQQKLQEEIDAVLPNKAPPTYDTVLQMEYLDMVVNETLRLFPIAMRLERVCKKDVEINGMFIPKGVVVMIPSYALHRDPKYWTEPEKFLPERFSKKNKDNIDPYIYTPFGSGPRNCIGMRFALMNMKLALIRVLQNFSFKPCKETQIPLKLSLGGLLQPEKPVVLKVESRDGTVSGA

[4] = Cynomolgus monkey IV/PO PK study; assay type: in vivo
Outline: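 Male cynomolgus monkeys (n = 3) received a single IV bolus of 1 mg/kg in ethanol:PEG400:saline (10:60:30, v/v/v) and a single oral dose of 3 mg/kg in 30% aqueous Captisol. Plasma PK parameters were calculated by noncompartmental analysis.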

rats = assay: Modified Irwin Toxicology Battery in rats; assay type: in vivo, rat; conditions: 56.6 mg/kg i.p.
Outline: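 Rats received vehicle or test compound at 56.6 mg/kg i.p. in 10% Tween 80 (2 mL/kg; n = 3) after baseline assessment. A blinded observer scored autonomic and somatomotor parameters at 15, 30, 60, 180 and […].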

[5] = male, cynomolgus monkey, plasma, intravenous, 1 mg/kg

- EC50 (rat M1 [1]; M1 PAM pEC50, rat M1 cell line, high expression): 234 nM
- EC50 (rat M1 [1]; M1 agonist activity EC50, rat M1 cell line, compound alone): 5600 nM
- EC50 (rat M1 [1]; M1 agonist activity pEC50, rat M1 cell line, compound alone): 5370 nM
- EC50 (rat M1 [1]; Rat M1 CRC EC50, Figure 4B): 253 nM
- M1 agonist activity, % ACh (rat M1 [1]; rat M1 cell line, compound alone): 26 ± 6 % ACh
- M1 PAM efficacy, % ACh Max (rat M1 [1]; rat M1 cell line, high expression): 83 ± 1 % ACh Max
- EC50 (mouse M1; M1 PAM EC50, mouse M1 cell line): 600 nM
- EC50 (mouse M1; M1 PAM pEC50, mouse M1 cell line): 562 nM
- M1 PAM efficacy, % ACh Max (mouse M1; mouse M1 cell line): 77 ± 4 % ACh Max
- M1 agonism, % ACh Max (mouse M1; mouse M1 cell line, compound alone): 9 ± 1 % ACh Max
- EC50 (dog M1; M1 PAM EC50, dog M1 line, low expression): 380 nM
- EC50 (dog M1; M1 PAM pEC50, dog M1 line, low expression): 389 nM
- EC50 (dog M1; M1 agonist activity EC50, dog M1 line, compound alone): > 10000 nM
- Emax (dog M1; read-out: M1 PAM efficacy, % ACh Max): 78 ± 1%
- Emax (dog M1; read-out: M1 agonist activity, % ACh Max): 18 ± 0.2%
- fraction unbound at 4 h [3]: 0.12
- IC50 (cytochrome P450 3A4): 5000 nM
- half-life ([4]; male, cynomolgus monkey, plasma, 1 mg/kg): 4.2 h
- Vd [4, 5]: 1 L/kg
- clearance [4, 5]: 18 mL/min/kg
- bioavailability ([4]; male, cynomolgus monkey, plasma, po, 3 mg/kg): 37%
SMILES: O=C(N[C@H]1CCCC[C@@H]1O)[C@H]1CN(Cc2ccc(-n3cccn3)cc2)c2ccccc2O1 [VU0486846, (2R)-N-[(1S,2S)-2-Hydroxycyclohexyl]-4-[(4-pyrazol-1-ylphenyl)-methyl]-2,3-dihydro-1,4-benzoxazine-2-carboxamide]
- Activity at human M2–M5 (selectivity) (human M2–M5): highly selective
- Activity at human M2–M5 (selectivity) (human M2–M5; listed as 16): inactive
- Activity at rat M2–M5 (selectivity) (rat M2-M5): highly selective
- Activity at rat M2–M5 (selectivity) (rat M2-M5; listed as 16): inactive
- Inhibition of orthosteric [3H]-NMS binding (rat M1 [2]): no displacement of [^3H]-NMS binding; also recorded: does not substantially inhibit binding
- Adverse events or cholinergic side effects in PK study ([4]; cynomolgus monkey PK study): No adverse events or cholinergic side effects
- free brain levels (rats): 32 nM
- free terminal plasma exposure (rats): 489 nM
- total brain levels (rats): 1.15 µM
- total terminal plasma exposure (rats): 4.4 µM
- Cholinergic side effects or adverse effects (rats; 3 h evaluation period): did not produce any cholinergic side effects or pronounced adverse effects

From paper PMC6146057 (ACS chemical neuroscience, 2018)
